An excerpt weighted towards active compounds, which were near 3.1% of everything screened.
T cruzi inh – T. cruzi replication inhibition; hit rate 1.4% among 300,000; T. cruzi beta-gal in NIH3T3, luminescence, 90 h; inhibition, % (concentration not given with the values);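 active = mean inhibition across valid replicates above about 55%, limit read from the data; inconclusive = mean below that limit but half or more replicates reach it; inactive = mean below it, under half of replicates reach it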;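 also: signal also drops with host cell toxicity which is not excluded here; higher percent means less beta-gal luminescence so fewer parasites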
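System: mouse NIH/3T3 fibroblasts infected with β-gal-expressing T. cruzi Tulahuen C4 / Input: NIH/3T3 cells, 5,000 per well / Buffer or medium: Low-serum DMEM with 2% FBS / Probe or stimulus: 5000 reporter trypomastigotes per well / Schedule: ≥90 h infection period, 3 h prior cell attachment / Measured by: GalScreen luminescence, 60 min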
TAG inh – reduces triacylglycerol accumulation in H9c2 cells; Nile Red lipid (TAG) fluorescence; cells loaded with 200 µM oleic acid; inhibition, % at 12.5 µM; hit rate 0.66% among 230,000;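 active = pattern-corrected inhibition of lipid staining of at least 50% with the nuclear-stain viability signal not falling by more than 50%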
Calb FLC – C. albicans growth modulation with fluconazole | C. albicans CaCi-2 + fluconazole, Alamar Blue growth, 48 h | growth inhibition, % (no concentration beside the values) | hit rate 0.57% among 300,000 | AID 1979;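 active = growth inhibition above about 58% in most replicates, limit read from the data, passing the limit was not always enough; inconclusive = exactly half the replicates above a set limit; inactive = most replicates below a set limit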;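 also: all wells also contain fluconazole at 8 µg/ml as a sub-toxic cotreatment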
CSC inhib – blocks cancer stem cells; cancer stem cell-like cells viability, luminescence; inhibition, % at 7.5 µM; hit rate 1.1% among 300,000; in the data active = inhibition above about 75%; inconclusive = no clear call, values can overlap the other calls; tested in HMLE shEcad cells
Beta cell apopt – blocks beta cell apoptosis; INS-1E cytokine-induced death, ATP luminescence, 48 h; percent of positive-control rescue, neutral wells zero; protection from apoptosis, % (test concentration not listed); hit rate 0.8% among 300,000;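 active = Every replicate reaches about 75%, or at least half do and their mean reaches it too, limit read from the data; inconclusive = At least half of replicates reach the limit but their mean does not; inactive = Under half of replicates reach the limit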;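 also: higher means more ATP so stronger rescue from cytokine killing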
A1 inh – inhibitors of the anti-apoptotic protein A1, read as caspase activation; hit rate 0.066% among 330,000; MEF A1-2A-BIM cells, Caspase-Glo 3/7 luminescence, 3 h; percent of clofoctol response, vehicle zero; caspase activation, % (concentration not given with the values);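 active = over half of replicate activation scores above 10%, or exactly half above 10 with the replicate mean above 10; inconclusive = replicate mean below 10 yet half the replicates above 10; inactive = over half of replicates below 10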
Each line names hits and unclear results; the compound was inactive in the other large screens.

O=C1OCC2=C1C(c1ccc(F)cc1)c1cc3c(cc1N2)OCCO3 (stereo not given)	TAG inh 60 (no result: T cruzi inh, Calb FLC, CSC inhib, Beta cell apopt, A1 inh)
CCCCCC1CCC(c2n[nH]c(=S)n2C)CC1 (stereo not given)	T cruzi inh 69.6, Calb FLC 99.5
CCCCC(=O)NC(c1cccs1)c1cc(Cl)c2cccnc2c1O (stereo not given)	T cruzi inh inconclusive, Calb FLC inconclusive, CSC inhib 120, Beta cell apopt 94
CCc1ccc(/C=N/NC(=O)c2nnn(-c3nonc3N)c2C(C)C)cc1	none (no result: TAG inh)
C=CCNC(=O)CSc1nc2ccccc2c(=O)n1CCc1ccc(OC)c(OC)c1	none (no result: TAG inh)
CC(=O)c1ccccc1NC(=O)COC(=O)CCC1CCCC1	none (no result: T cruzi inh, Calb FLC)
CCc1cc(C(=O)NNC(=S)Nc2ccccc2C)cs1	none
Cn1nc([N+](=O)[O-])nc1Oc1ccccc1C(=O)N1CCOCC1	T cruzi inh 93.4
NC(=O)CC(NC(=O)Cc1ccc(Br)cc1)c1ccc(NC2CCCCCC2)c([N+](=O)[O-])c1 (stereo not given)	CSC inhib 76 (no result: TAG inh)
CCCOc1ccc(OCCOCCN2CCc3ccccc3C2)cc1	T cruzi inh 71.5
O=C(NCc1ccccc1)C1=C[C@@H](c2csc3ccccc23)C[C@@H](OCc2ccc(CO)cc2)O1	Beta cell apopt 123
O=C(Sc1cccc2cccnc12)c1ccccc1Br	Calb FLC 112.0 (no result: TAG inh)
CC(=O)Oc1ccc(Cl)cc1/C=C/c1ccc2ccccc2n1	none (no result: TAG inh)
O=C1C(=NO)C(c2ccccc2)Oc2ccccc21 (stereo not given)	none (no result: T cruzi inh, Calb FLC, CSC inhib, Beta cell apopt, A1 inh)
COc1cc(CNc2ccc(CNc3ncn[nH]3)cc2)ccc1OCc1ccccc1	CSC inhib 90
O=C(COc1ccc2c(c1)CCC2)NCc1cccc(Cl)c1	Calb FLC 71.5 (no result: TAG inh)
O=C(CN1c2ccccc2Sc2ccccc21)NNC(=O)Nc1cccc(Cl)c1	CSC inhib 82, Beta cell apopt inconclusive
CCOC(=O)/C=C1\NC(C)(C)Cc2cc(OC)c(OC)cc21	none (no result: CSC inhib)
Cc1ccc(C(=O)CCC(=O)Nc2ccc(C)cn2)cc1	none (no result: T cruzi inh, Calb FLC)
COc1cccc(/C=N/NC(=O)CSc2nnc(C)n2-c2ccccc2)c1O	CSC inhib 76.6
CCN(CC)CCn1c(SCC(=O)NCCC2=CCCCC2)nc2c(sc3ccccc32)c1=O	T cruzi inh 60
CC(C)c1ccc(CCNC(=O)CCNS(=O)(=O)c2ccc(Br)cc2)cc1	none (no result: T cruzi inh, Calb FLC)
CCN(CC)c1ccc(/C=C(/C#N)c2nc3ccc(C)cc3[nH]2)c(OC(C)C)c1	T cruzi inh 84 (no result: TAG inh)
O=C(Nc1ccc2ccccc2c1)c1cn(-c2ccccc2)nc1-c1cccs1	T cruzi inh 59.5 (no result: TAG inh)
COc1ccccc1CNC(=O)c1cc(C(C)=O)c[nH]1	none (no result: TAG inh)
O=C(Cc1ccccc1)NNC(=O)Nc1cccc(Cl)c1	none
Cc1ccccc1/C=C/c1cc[n+](C)cc1	none
Cc1ccccc1-c1noc(CCC(=O)NCc2ccco2)n1	none
COC(=O)COc1ccc(C2NC(=O)NC(c3ccccc3)=C2C(C)=O)cc1Br (stereo not given)	none (no result: TAG inh)
Cc1ccc(C)c(NC(=O)CSc2nc3nc(-c4cccs4)cc(C(F)(F)F)c3c(=O)[nH]2)c1	CSC inhib 96
COc1cc(CNc2ccccc2)c([N+](=O)[O-])cc1OC	none
O=C(N/N=C/c1c(Cl)cccc1Cl)c1n[nH]c2c1CCCC2	none (no result: TAG inh)
CC1(C)CC(=O)C(C2C3=C(CC(C)(C)CC3=O)Oc3ccccc32)C(=O)C1 (stereo not given)	none
O=[N+]([O-])c1cc([N+](=O)[O-])c2cc3ccccc3nc2c1	CSC inhib 80.0 (no result: TAG inh)
O=C1CCC(C(=O)N2CCCC(N3CCN(c4cccc(C(F)(F)F)c4)CC3)C2)=NN1 (stereo not given)	none (no result: TAG inh)
O=C(c1cnn2c1NC(c1ccc(Br)cc1)CC2C(F)(F)F)N1CCN2CCCC2C1 (stereo not given)	CSC inhib 80 (no result: TAG inh)
C=C(C)CNC(=S)N/N=C1\CCCCc2ccccc21	Calb FLC 92.5
O=C(c1ccc([N+](=O)[O-])o1)N1CCc2ccccc2C1	T cruzi inh 56.7
O=C(N/N=C/c1ccc(O)c2ncccc12)c1cccc(Br)c1	T cruzi inh 60.5, Calb FLC 116.0, Beta cell apopt 108.8 (no result: TAG inh)
Cc1ccc2c(c1)S/C(=C/c1ccc[n+](C)c1)N2CCO	T cruzi inh 57.0, Beta cell apopt 94.8
COc1ccc(-c2nc(NC(=O)c3c(C)noc3C)sc2C)cc1	none (no result: T cruzi inh, Calb FLC, CSC inhib, Beta cell apopt, A1 inh)
O=S(=O)(Nc1ccc(N=Nc2ccc(O)c3ccccc23)cc1)c1ccccc1	CSC inhib 79 (no result: TAG inh)
Cc1ccc2nc(-c3ccccn3)c(NC3CCCC3)n2c1	T cruzi inh 68, Beta cell apopt 102
CCC1(c2ccc(F)cc2)NC(=O)N(CC(=O)Nc2ccc(-c3nc4ccc(C)cc4s3)cc2)C1=O (stereo not given)	Beta cell apopt 92 (no result: TAG inh)
COC(=O)c1c(C)oc2ccc(N(C(=O)c3ccncc3)S(=O)(=O)c3ccc(C)cc3)cc12	none (no result: TAG inh)
S=C(Nc1ccc(Oc2ccccc2)cc1)NC1CCCCCC1	CSC inhib 95
CC(Oc1ccc(Br)cc1)c1nc2c3ccccc3nc(=S)n2[nH]1 (stereo not given)	Beta cell apopt 99
COc1cccc(CN2CCNC(=O)C2CC(=O)NCCN2CCCCC2=O)c1 (stereo not given)	none (no result: TAG inh, CSC inhib, Beta cell apopt, A1 inh)
CCOc1ccc(C(=O)C[n+]2cccc3cc(C)ccc32)cc1	T cruzi inh 67.8
COc1cc(C(=O)N/N=C(\c2ccccc2)c2ccccn2)cc(OC)c1OC	T cruzi inh 55, Beta cell apopt 86
COc1ccc(C(=O)c2c(C)c3ccccc3n2CC(O)CNC(C)C)cc1 (stereo not given)	Beta cell apopt 102
CC1(C2CCCC2)NC(=O)NC1=O (stereo not given)	none (no result: T cruzi inh, Calb FLC, CSC inhib, Beta cell apopt, A1 inh)
Cc1cc(NC(=O)c2ccc(Cl)cc2)c(C)cc1O	none (no result: Beta cell apopt)
Cc1ccc(CN(C(=O)Cc2cccs2)C(C(=O)NC2CCCC2)c2ccncc2)cc1 (stereo not given)	T cruzi inh 58.6 (no result: TAG inh)
Cc1cc(C)nc(-n2ncc3c2CC(c2cccc(Cl)c2)CC3=O)n1 (stereo not given)	CSC inhib 81
COc1ccc(/C=C/c2ccc3c(Br)ccc(O)c3n2)cc1	CSC inhib 89 (no result: TAG inh)
O=c1nc(N/N=C/c2ccccn2)cn[nH]1	Calb FLC 106, CSC inhib 82 (no result: TAG inh)
COc1cc2c(cc1OC)CN(C(=O)c1ccc([N+](=O)[O-])o1)CC2	none
